According to ChEMBL document CHEMBL3774372, “Design, physico-chemical properties and biological evaluation of some new N-[(phenoxy)alkyl]- and N-{2-[2-(phenoxy)ethoxy]ethyl}aminoalkanols as anticonvulsant agents” (Bioorg Med Chem, 2016):
The source made the active and inactive calls.

Tests used:
Mus musculus [1] = test: Neurotoxicity in mouse at 50 mg/kg, ip after 1 hr by rotarod test; format: toxicity, organism-based; details: in vivo
Outline: (§1)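 Mice were dosed ip with compound suspended in 0.5% methylcellulose. Rotarod: a 1 in. knurled rod turning at 6 rpm. Neurotoxicity was scored as failure to stay on the rod for at least 1 min in each of three trials. Results are given as the number of animals affected out of the number tested.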

Mus musculus [2] = test: Neurotoxicity in mouse at 30 mg/kg, ip after 4 hrs by rotarod test; format: toxicity, organism-based; details: in vivo; outline: as §1
Mus musculus [3] = test: Neurotoxicity in mouse at 50 mg/kg, ip after 2 hrs by rotarod test; format: toxicity, organism-based; details: in vivo; outline: as §1
Mus musculus [4] = test: Neurotoxicity in mouse at 50 mg/kg, ip after 4 hrs by rotarod test; format: toxicity, organism-based; details: in vivo; outline: as §1
Mus musculus [5] = test: Neurotoxicity in mouse at 300 mg/kg, ip after 0.5 hrs by rotarod test; format: toxicity, organism-based; details: in vivo; outline: as §1
Mus musculus [6] = test: Neurotoxicity in mouse at 100 mg/kg, ip after 0.5 hrs by rotarod test; format: toxicity, organism-based; details: in vivo; outline: as §1
Mus musculus [7] = test: Neurotoxicity in mouse at 30 mg/kg, ip after 0.5 hrs by rotarod test; format: toxicity, organism-based; details: in vivo; outline: as §1
Mus musculus [8] = test: Neurotoxicity in mouse at 100 mg/kg, ip after 2 hrs by rotarod test; format: toxicity, organism-based; details: in vivo; outline: as §1
Mus musculus [9] = test: Neurotoxicity in mouse at 100 mg/kg, ip after 4 hrs by rotarod test; format: toxicity, organism-based; details: in vivo; outline: as §1
Mus musculus [10] = test: Anticonvulsant activity in mouse assessed as protection against subcutaneous pentylenetetrazol-induced seizures at 300 mg/kg, ip measured after 4 hrs; format: functional, organism-based
Outline: (§2)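 Mice dosed ip as 0.5% methylcellulose suspension; pentylenetetrazole 85 mg/kg in 0.9% NaCl injected subcutaneously into posterior midline, animals watched at least 30 min. Protection = no threshold seizure (single clonic spasm episode lasting ≥5 s); scored protected/tested.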

Mus musculus [11] = test: Anticonvulsant activity in mouse assessed as protection against maximal electric shock-induced seizures at 30 mg/kg, ip measured after 0.5 hrs; format: functional, organism-based
Outline: (§3)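 Mice dosed ip with suspension in 0.5% methylcellulose; maximal electroshock applied at the listed time after dosing. Protection = abolition of hindlimb tonic extension component of seizure; reported as animals protected/animals tested.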

Mus musculus [12] = test: Anticonvulsant activity in mouse assessed as protection against maximal electric shock-induced seizures at 30 mg/kg, ip measured after 4 hrs; format: functional, organism-based; outline: as §3
Mus musculus [13] = test: Anticonvulsant activity in mouse assessed as protection against maximal electric shock-induced seizures at 100 mg/kg, ip measured after 0.5 hrs; format: functional, organism-based; outline: as §3
Mus musculus [14] = test: Anticonvulsant activity in mouse assessed as protection against subcutaneous pentylenetetrazol-induced seizures at 30 mg/kg, ip measured after 0.5 hrs; format: functional, organism-based; outline: as §2
Mus musculus [15] = test: Anticonvulsant activity in mouse assessed as protection against maximal electric shock-induced seizures at 100 mg/kg, ip measured after 4 hrs; format: functional, organism-based; outline: as §3
Mus musculus [16] = test: Anticonvulsant activity in mouse assessed as protection against subcutaneous pentylenetetrazol-induced seizures at 100 mg/kg, ip measured after 0.5 hrs; format: functional, organism-based; outline: as §2
Mus musculus [17] = test: Anticonvulsant activity in mouse assessed as protection against subcutaneous pentylenetetrazol-induced seizures at 30 mg/kg, ip measured after 4 hrs; format: functional, organism-based; outline: as §2

SMILES	Activity (Mus musculus [1])	Activity (Mus musculus [2])	Activity (Mus musculus [3])	Activity (Mus musculus [4])	Activity (Mus musculus [5])	Activity (Mus musculus [6])	Activity (Mus musculus [7])	Activity (Mus musculus [8])	Activity (Mus musculus [9])	Activity (Mus musculus [10])	Activity (Mus musculus [11])	Activity (Mus musculus [12])	Activity (Mus musculus [13])	Activity (Mus musculus [14])	Activity (Mus musculus [15])	Activity (Mus musculus [16])	Activity (Mus musculus [17])
Cc1cccc(C)c1OCCOCCN[C@H](C)CO	Non-toxic	Non-toxic	Non-toxic	Non-toxic	Toxic	Toxic	Non-toxic										
Cc1cccc(OCCN2CCC(O)CC2)c1C								Non-toxic	Non-toxic								
CCC(CO)NCCOCCOc1c(C)cccc1C (stereo unspecified)		Non-toxic			Toxic	Toxic	Non-toxic			inactive	inactive	inactive	Active	inactive	inactive	inactive	inactive
